The source of these data is ChEMBL document CHEMBL3580554, “Design, synthesis, and anticonvulsant activity of new hybrid compounds derived from 2-(2,5-dioxopyrrolidin-1-yl)propanamides and 2-(2,5-dioxopyrrolidin-1-yl)butanamides” (J Med Chem, 2015).

Where only a bound is given, the exact number is not on record here.

What is called ED50 is the midpoint of the dose-response relation. As usually defined, the TD50 is the 50% point of the dose-response relation for the toxic effect studied.

The subject of data set [1] is Mus musculus. The experiment in a line: Anticonvulsant activity in Swiss mouse assessed as protection against seizures at 300 mg/kg, ip dosed 2 hrs before initiation of maximal electroconvulsions by maximal electroshock test. The class given is functional. In outline:
(§1)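 Mice were dosed i.p. at a fixed 300 or 100 mg/kg (6 Hz: 100 mg/kg only). Protection was then scored against MES, sc PTZ or 6 Hz seizures at pretreatment times of 0.25, 0.5, 1 and 2 h. Groups were four mice, scored as number protected / number tested. This also gives the time course and time of peak effect.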

Data set [2] concerns Mus musculus. Put plainly: Anticonvulsant activity in Swiss mouse assessed as protection against seizures at 100 mg/kg, ip dosed 0.5 hrs before initiation of maximal electroconvulsions by maximal electroshock test. The data set is classed as functional. The method in brief:
as §1

Data set [3] deals with Mus musculus. The experiment in a line: Anticonvulsant activity in Swiss mouse assessed as protection against seizures at 100 mg/kg, ip dosed 0.25 hrs before initiation of maximal electroconvulsions by maximal electroshock test. The data set is classed as functional. The method in brief:
as §1
(In the maximal electroshock model the usual endpoint is tonic extension of the hind limbs.)

Data set [4] has as its system Mus musculus. Put plainly: Anticonvulsant activity in Swiss mouse assessed as protection against seizures at 300 mg/kg, ip dosed 0.5 hrs before initiation of maximal electroconvulsions by maximal electroshock test. The class given is functional. The method in brief: as §1
Data set [5] concerns Mus musculus. The experiment in a line: Anticonvulsant activity in ip dosed Swiss mouse assessed as protection against seizures measured at 0.25 hrs of time to peak effect by maximal electroshock test. The class given is functional. In outline: (§2)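 Median effective doses (ED50, mg/kg) were determined i.p. in mice at the time of peak effect in the MES, sc PTZ or 6 Hz tests. Only compounds giving at least 50% protection at 100 mg/kg in that test were taken forward.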

Data set [6] has as its system Mus musculus. Put plainly: Anticonvulsant activity in Swiss mouse assessed as protection against seizures at 300 mg/kg, ip dosed 1 hr before initiation of maximal electroconvulsions by maximal electroshock test. The data set is classed as functional. In outline:
as §1

The subject of data set [7] is Mus musculus. Put plainly: Anticonvulsant activity in Swiss mouse assessed as protection against seizures at 300 mg/kg, ip dosed 0.25 hrs before initiation of maximal electroconvulsions by maximal electroshock test. The data set is classed as functional. The method in brief: as §1
Data set [8] concerns Mus musculus. The experiment in a line: Anticonvulsant activity in Swiss mouse assessed as protection against seizures at 100 mg/kg, ip dosed 2 hrs before initiation of maximal electroconvulsions by maximal electroshock test. The data set is classed as functional. In outline: as §1
Data set [9] relates to Mus musculus. The experiment in a line: Anticonvulsant activity in Swiss mouse assessed as protection against seizures at 100 mg/kg, ip dosed 1 hr before initiation of maximal electroconvulsions by maximal electroshock test. The class given is functional. In outline:
as §1

Data set [10] has as its system Mus musculus. Put plainly: Anticonvulsant activity in ip dosed Swiss mouse assessed as protection against seizures measured at 0.5 hrs of time to peak effect by maximal electroshock test. The class given is functional. The method in brief: as §2
The subject of data set [11] is Mus musculus. The experiment in a line: Anticonvulsant activity in ip dosed Swiss mouse assessed as protection against seizures measured at 0.5 hrs of time to peak effect by 6 Hz test by 6 Hz psychomotor seizure test. The class given is functional. In outline: as §2
For data set [12], the species on record is Mus musculus. The experiment in a line: Protective index, ratio of neurotoxic TD50 in Swiss mouse by Chimney test to anticonvulsant ED50 in Swiss mouse measured at 0.5 hrs of time to peak effect by maximal electroshock test. In outline:
(§3)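 Protective index was calculated as TD50 (chimney test, mouse, i.p.) divided by ED50 from the matching MES, sc PTZ or 6 Hz test, both taken at the time of peak effect.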

A short description of data set [13]: Toxicity in ip dosed Swiss mouse assessed as induction of motor performance impairment measured within 60 seconds measured at 0.5 hrs of time to peak effect by Chimney test. The class given is organism-based. The following applies: in vivo. In outline:
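Neurotoxicity was measured i.p. in mice by the chimney test for motor impairment. It was given as the median neurotoxic dose (TD50, mg/kg) at the time of peak effect.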

In data set [14] the test system is Mus musculus. The experiment in a line: Anticonvulsant activity in ip dosed Swiss mouse assessed as protection against seizures measured at 0.5 hrs of time to peak effect by subcutaneous pentylenetetrazole seizure test. The class given is functional. The method in brief: as §2
The species entered for data set [15] is Mus musculus. Put plainly: Protective index, ratio of neurotoxic TD50 in Swiss mouse by Chimney test to anticonvulsant ED50 in Swiss mouse measured at 0.5 hrs of time to peak effect by 6 Hz test by 6 Hz psychomotor seizure test. The data set is classed as functional. In outline: as §3

Consider `CC(C(=O)N1CCN(c2ccccc2)CC1)N1C(=O)CCC1=O` (racemic), for which the Activity in [1] was determined as 0%; in data set [2], 0%; in data set [3] it was 50%; in data set [4] it was 50%; in data set [6], 50%; in [7] it was 100%. In addition, the Activity in [8] and in data set [9] was 0% each time. In addition, the 50% effective dose (ED50) in data set [5] worked out at 164 mg/kg.
For the compound `CC(C(=O)N1CCN(c2ccccc2Cl)CC1)N1C(=O)CCC1=O` (racemic), the Activity in [1] was 0%; in [4], 0%; in data set [6], 25%; in data set [7], 0%.
Consider `CC(C(=O)N1CCN(c2ccc(Cl)cc2)CC1)N1C(=O)CCC1=O` (racemic), for which the Activity in data set [1] is recorded as 0%; in data set [2] it was 25%; in data set [3], 50%; in data set [4] it was 100%; in data set [6], 0%; in data set [7], 100%. The Activity in data set [8] and in [9] was 0% in each case.
As to `CC(C(=O)N1CCN(c2ccccc2F)CC1)N1C(=O)CCC1=O` (racemic), the Activity in [1] came out at 25%; in data set [2] it was 0%; in data set [3], 75%; in data set [4] it was 50%; in [6] it was 50%; in [7], 100%. Also, the Activity in data set [8] and in data set [9] was 0% in each case. The ED50 in data set [5] stood at 151 mg/kg.
On to `CC(C(=O)N1CCN(c2cccc(F)c2)CC1)N1C(=O)CCC1=O` (racemic), for which the Activity was determined as 100% in [1]; 0% in data set [2]; 75% in data set [3]; 50% in data set [4]; 75% in [6]; 100% in data set [7]. The Activity in data set [8] and in data set [9] was 0% each time. In addition, in [5], the ED50 is 137 mg/kg.
Regarding `CC(C(=O)N1CCN(c2ccc(F)cc2)CC1)N1C(=O)CCC1=O` (racemic), the Activity in data set [1] is given as 50%; in [2], 0%; in data set [3], 75%; in data set [4] it was 50%; in data set [6], 25%; in data set [7] it was 100%. In addition, the Activity in [8] and in data set [9] was 0% each time. In data set [5], the ED50 amounted to 130 mg/kg.
In the case of `CC(C(=O)N1CCN(c2ccc(C(F)(F)F)cc2)CC1)N1C(=O)CCC1=O` (racemic), the Activity in data set [1] came out at 0%; in [4] it was 25%; in data set [6] it was 0%; in data set [7] it was 25%.
With `Cc1cccc(N2CCN(C(=O)C(C)N3C(=O)CCC3=O)CC2)c1` (racemic), the Activity in [1] amounted to 0%; in data set [2] it was 0%; in data set [3], 0%; in data set [4], 50%; in [6], 0%; in data set [7], 100%. Further, the Activity in data set [8] and in [9] was 0% each time.
Take `COc1cccc(N2CCN(C(=O)C(C)N3C(=O)CCC3=O)CC2)c1` (racemic): the Activity in [1] was 0%; in data set [2] it was 0%; in [3], 25%; in [4], 50%; in [6], 0%; in data set [7] it was 75%. Further, the Activity in data set [8] and in [9] was 0% each time.
For `CC(C(=O)N1CCOCC1)N1C(=O)CCC1=O` (racemic), the Activity in [1], in data set [4], in [6] and in data set [7] was 0% throughout.
For the compound `CCC(C(=O)N1CCN(c2ccccc2)CC1)N1C(=O)CCC1=O` (racemic), the Activity was found to be 25% in data set [1]; 25% in [2]; 25% in [3]; 75% in data set [4]; 75% in data set [6]; 75% in [7]. In addition, the Activity in data set [8] and in data set [9] was 0% throughout. Besides, in [5], the ED50 was 149 mg/kg.
`CCC(C(=O)N1CCN(c2ccccc2Cl)CC1)N1C(=O)CCC1=O` (racemic): the Activity was 0% in [1], 25% in data set [4], 50% in [6] and 50% in data set [7].
`CCC(C(=O)N1CCN(c2cccc(Cl)c2)CC1)N1C(=O)CCC1=O` (racemic): the Activity in data set [1] worked out at 25%; in [2] it was 50%; in [3], 50%; in [4], 50%; in data set [6], 100%; in data set [7], 75%. Also, the Activity in [8] and in data set [9] was 0% each time. For the same compound, in data set [10], the ED50 is 138 mg/kg.
With `CCC(C(=O)N1CCN(c2ccc(Cl)cc2)CC1)N1C(=O)CCC1=O` (racemic), the Activity was 25% in [1], 0% in data set [4], 25% in [6] and 0% in data set [7].
In the case of `CCC(C(=O)N1CCN(c2ccccc2F)CC1)N1C(=O)CCC1=O` (racemic), the Activity was 0% in data set [1]; 0% in data set [2]; 0% in [3]; 100% in data set [4]; 50% in data set [6]; 100% in data set [7]. Moreover, the Activity in [8] and in data set [9] was 0% each time.
As to `CCC(C(=O)N1CCN(c2cccc(F)c2)CC1)N1C(=O)CCC1=O` (racemic), the Activity in data set [1] was found to be 0%; in [2], 0%; in [3] it was 0%; in data set [4] it was 100%; in [6], 75%; in data set [7] it was 75%. For the same compound, the Activity in data set [8] and in data set [9] was 0% in each case.
As for `CCC(C(=O)N1CCN(c2ccc(F)cc2)CC1)N1C(=O)CCC1=O` (racemic), the Activity is 0% in data set [1], 25% in data set [4], 25% in data set [6] and 0% in data set [7].
For the compound `CCC(C(=O)N1CCN(c2ccccc2C(F)(F)F)CC1)N1C(=O)CCC1=O` (racemic), the Activity is on record as 0% in [1], 25% in data set [4], 0% in data set [6] and 25% in data set [7].
`CCC(C(=O)N1CCN(c2ccc(C(F)(F)F)cc2)CC1)N1C(=O)CCC1=O` (racemic): the Activity in data set [1] was 0%; in data set [4], 0%; in data set [6] it was 0%; in data set [7], 25%.
`CCC(C(=O)N1CCN(c2cccc(C)c2)CC1)N1C(=O)CCC1=O` (racemic): the Activity in data set [1] worked out at 0%; in data set [2], 0%; in data set [3] it was 50%; in [4], 100%; in [6] it was 75%; in [7] it was 100%. Moreover, the Activity in data set [8] and in data set [9] was 0% throughout.
`CCC(C(=O)N1CCN(c2cccc(OC)c2)CC1)N1C(=O)CCC1=O` (racemic): the Activity is reported as 0% in data set [1], 0% in [4], 0% in [6] and 25% in data set [7].
Regarding `CCC(C(=O)N1CCOCC1)N1C(=O)CCC1=O` (racemic), the Activity in data set [1], in [4], in data set [6] and in data set [7] was 0% each time.
In the case of `COC[C@@H](NC(C)=O)C(=O)NCc1ccccc1` [LACOSAMIDE], the ED50 is 6.4 mg/kg in data set [11], 9.4 mg/kg in data set [10] and greater than 500 mg/kg in data set [14]. Further, the “Ratio TD50/ED50” value in data set [12] turned out to be 3.6; in data set [15], 5.26. For the same compound, the TD50 at 0.5 h in [13] was 33.7 mg/kg.
As for `CCCC(CCC)C(=O)O` [VALPROIC ACID], the ED50 in data set [11] was 130 mg/kg.
